Assay results published in ChEMBL document CHEMBL1158527, “Identification of novel allosteric nonpeptidergic inhibitors of the human cytomegalovirus-encoded chemokine receptor US28” (Bioorg Med Chem, 2010).

Legend:
[1] = Displacement of [125I]CCL5 from HCMV US28 receptor; design: species or system Human betaherpesvirus 5
In short: (§1)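 Allosteric inhibition of chemokine binding to US28 was measured by ¹²⁵I-CCL5 radioligand binding. IC50 values (mean and interval) came from competition curves. Single-point data give percent inhibition of CCL5 binding at 10 µM compound. All runs were in triplicate and repeated at least three times.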

[2] = Activity at HCMV US28 receptor assessed as receptor-mediated inositol phosphate response; design: species or system Human betaherpesvirus 5
In short: (§2)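 Compounds were tested against ligand-independent (constitutive) US28-driven inositol phosphate production, measured as InsP accumulation. EC50 values (mean and interval) came from dose–response curves. Single-point data give percent inhibition of constitutive signaling at 10 µM compound. All runs were in triplicate and repeated at least three times.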

Human betaherpesvirus 5 [3] = test: Displacement of [125I]CCL5 from HCMV US28 receptor at 10 uM; in short: as §1
Human betaherpesvirus 5 [4] = test: Activity at HCMV US28 receptor assessed as receptor-mediated inositol phosphate response at 10 uM; in short: as §2

NC1c2ccccc2CCC1Cc1ccc(Cl)cc1Cl (stereo not drawn)
IC50 [1]: 8.5 µM | EC50 [2]: 12.6 µM

CCN1CCC[C@H]1CNC(=O)c1c(OC)ccc(I)c1O [IOLOPRIDE]
IC50 [1]: 0.3 µM

CSc1ccc2c(c1)C(OCCN1CCC(O)(c3ccc(Cl)cc3)CC1)Cc1ccccc1S2 (stereo not drawn)
IC50 [1]: 12.4 µM | EC50 [2]: 7.1 µM

Clc1ccc(CC2Cc3ccccc3C2N2CCN(c3ccccc3)CC2)c(Cl)c1 (stereo not drawn)
IC50 [1]: > 100 µM | EC50 [2]: > 100 µM

CCN1CCN(C2=Nc3cc(Cl)ccc3Oc3ccccc32)CC1
Activity (Human betaherpesvirus 5 [3]): 38% | Activity (Human betaherpesvirus 5 [4]): 0%

c1ccc(CN2C3CCC2CC(OC2c4ccccc4CCc4ccccc42)C3)cc1 (stereo not drawn)
IC50 [1]: 10.5 µM | EC50 [2]: 8.8 µM

CC(Cc1cccc(C(F)(F)F)c1)NCC=C(c1ccc(F)cc1)c1ccc(F)cc1 (stereo not drawn)
Activity (Human betaherpesvirus 5 [3]): 39% | Activity (Human betaherpesvirus 5 [4]): 38%

OC1(c2ccc(Cl)cc2)CCN(CCCN(Cc2ccc(Cl)cc2)c2ccccc2)CC1
IC50 [1]: 5.7 µM | EC50 [2]: 5.5 µM

CCc1ccccc1C1(OCCN(C)Cc2cccc(C)c2)CCCCC1C (stereo not drawn)
IC50 [1]: 12.9 µM | Activity (Human betaherpesvirus 5 [4]): 10%

COc1ccccc1CC1Cc2ccccc2C1N (stereo not drawn)
IC50 [1]: 37.3 µM | EC50 [2]: 42.7 µM

Cc1ccc(CC2Cc3ccccc3C2N)c(C)c1 (stereo not drawn)
IC50 [1]: 17.7 µM | EC50 [2]: 13.7 µM

NCC1(c2ccc(Cl)cc2)CCN(CCCN2Cc3ccccc3CCc3ccccc32)CC1
IC50 [1]: 1.6 µM | EC50 [2]: 7.6 µM

NCC(OC(c1ccccc1)c1ccc(Cl)cc1Cl)c1ccccc1 (stereo not drawn)
IC50 [1]: 9.2 µM | EC50 [2]: 10.2 µM

OC1(c2ccc(Cl)cc2)CCN(CCCN(Cc2ccccc2)c2ccc(Cl)cc2)CC1
IC50 [1]: 1.8 µM | EC50 [2]: 5 µM

COc1ccc(CC2Cc3ccccc3C2N)cc1C (stereo not drawn)
IC50 [1]: 59.7 µM | EC50 [2]: 16.4 µM

CN1CCN(/C(=C/c2cccc(Cl)c2)c2ccccc2)CC1
Activity (Human betaherpesvirus 5 [3]): 13% | Activity (Human betaherpesvirus 5 [4]): 20%

CC(Cc1ccccc1)NCCC1c2ccccc2-c2ccccc21 (stereo not drawn)
IC50 [1]: 5.2 µM | EC50 [2]: 10.9 µM

CN1[C@@H]2CC[C@H]1C[C@@H](OC1c3ccccc3CCc3ccccc31)C2
Activity (Human betaherpesvirus 5 [3]): 15% | Activity (Human betaherpesvirus 5 [4]): 0%

O=C(CCN1CCN(CCO)CC1)N1Cc2ccccc2CCc2ccccc21
IC50 [1]: > 100 µM | Activity (Human betaherpesvirus 5 [4]): 0%

CCN1CCN(C2=Nc3cc(Cl)ccc3Nc3ccccc32)CC1
IC50 [1]: 3.8 µM | Activity (Human betaherpesvirus 5 [4]): 16%

CC(Cc1ccc(Cl)cc1)NCCC1=C2C=CC=CC2Sc2ccccc21 (stereo not drawn)
IC50 [1]: 2.6 µM | Activity (Human betaherpesvirus 5 [4]): 21%

OC1(c2ccc(Cl)cc2)CCN(C2c3ccccc3CC2Cc2ccc(Cl)cc2Cl)CC1 (stereo not drawn)
IC50 [1]: 11 µM | EC50 [2]: 6 µM

OC1(c2ccc(Cl)cc2)CCN(CCCN(Cc2ccccc2)c2ccccc2)CC1
IC50 [1]: 4.1 µM | EC50 [2]: 3 µM

CC(Cc1ccccc1)NCC=C1c2ccccc2CCc2ccccc21 (stereo not drawn)
IC50 [1]: 4.2 µM | Activity (Human betaherpesvirus 5 [4]): 39%

CN1CCN(C2=Nc3ccccc3Oc3ccc(Cl)cc32)CC1
Activity (Human betaherpesvirus 5 [3]): 13% | Activity (Human betaherpesvirus 5 [4]): 0%

OC1(c2ccc(Cl)cc2)CCN(CCOC(c2ccccc2)c2ccccc2)CC1
IC50 [1]: 2.1 µM | EC50 [2]: 3.5 µM

CCCCN1CCN(C2=Nc3cc(Cl)ccc3Nc3ccccc32)CC1
IC50 [1]: 4.7 µM | Activity (Human betaherpesvirus 5 [4]): 19%

N#CC(CCCN1CCC(O)(c2ccc(Cl)cc2)CC1)(c1ccccc1)c1ccccc1 [BERLEX COMPOUND]
IC50 [1]: 4.9 µM | EC50 [2]: 6.3 µM

NC1c2ccccc2CC1Cc1ccc(Cl)cc1Cl (stereo not drawn)
IC50 [1]: 9.5 µM | EC50 [2]: 11.1 µM

CN1CCN(CCC(=O)N2Cc3ccccc3CCc3ccccc32)CC1
IC50 [1]: > 100 µM | Activity (Human betaherpesvirus 5 [4]): 0%

CC(=O)Nc1ccc(CC2Cc3ccccc3C2N)cc1 (stereo not drawn)
IC50 [1]: > 100 µM | EC50 [2]: > 100 µM

C1=Cc2ccccc2C(OC2CC3CCC(C2)N3C2CCCCC2)c2ccccc21 (stereo not drawn)
IC50 [1]: 8.3 µM | EC50 [2]: 5.8 µM

OCCN1CCN(CCCN2Cc3ccccc3CCc3ccccc32)CC1
IC50 [1]: 1.6 µM

Clc1ccc(C2=CCN(C3c4ccccc4CC3Cc3ccc(Cl)cc3Cl)CC2)cc1 (stereo not drawn)
IC50 [1]: > 100 µM | EC50 [2]: > 100 µM

CC(C)(C)c1ccc(C(OC(CN)c2ccccc2)c2ccccc2)cc1 (stereo not drawn)
IC50 [1]: 8.2 µM | EC50 [2]: 8.4 µM

OC1(c2ccc(Cl)cc2)CCN(CCOC(c2ccccc2)c2ccc(F)cc2)CC1 (stereo not drawn)
IC50 [1]: 2.3 µM | EC50 [2]: 4.6 µM

CN1CCN(CCCN2Cc3ccccc3CCc3ccccc32)CC1
IC50 [1]: 4.9 µM | Activity (Human betaherpesvirus 5 [4]): 3%

CN1CCN(C2=Nc3cc(Cl)ccc3Oc3ccccc32)CC1
Activity (Human betaherpesvirus 5 [3]): 19% | Activity (Human betaherpesvirus 5 [4]): 22%

COc1ccc(CC2Cc3ccccc3C2N)c(OC)c1 (stereo not drawn)
IC50 [1]: > 100 µM | EC50 [2]: > 100 µM

CN1CCN(C2=Nc3cc(Cl)ccc3Sc3ccccc32)CC1
Activity (Human betaherpesvirus 5 [3]): 47% | Activity (Human betaherpesvirus 5 [4]): 0%

CCCN1C2CCC1CC(OC1c3ccccc3C=Cc3ccccc31)C2 (stereo not drawn)
Activity (Human betaherpesvirus 5 [3]): 18% | Activity (Human betaherpesvirus 5 [4]): 0%

C=C[C@H]1CN2CC[C@@H]1C[C@H]2C(OC(=O)c1ccc(C)cc1)c1ccnc2ccccc12 (stereo partly drawn)
IC50 [1]: 0.3 µM

NC(CCc1ccccc1)c1ccc(Cl)c(Cl)c1 (stereo not drawn)
Activity (Human betaherpesvirus 5 [3]): 5% | Activity (Human betaherpesvirus 5 [4]): 34%

OCCCCN1CCN(/C(=C/c2cccc(Cl)c2)c2ccccc2)CC1
Activity (Human betaherpesvirus 5 [3]): 13% | Activity (Human betaherpesvirus 5 [4]): 0%

CCN1C2CCC1CC(OC1c3ccccc3CCc3ccccc31)C2 (stereo not drawn)
Activity (Human betaherpesvirus 5 [3]): 7% | Activity (Human betaherpesvirus 5 [4]): 0%

NC(CCc1ccc(Cl)c(Cl)c1)c1ccc(Cl)c(Cl)c1 (stereo not drawn)
IC50 [1]: 7.5 µM | EC50 [2]: 11.7 µM

CCCCCCCCN1C2CCC1CC(OC1c3ccccc3CCc3ccccc31)C2 (stereo not drawn)
IC50 [1]: 5.6 µM | EC50 [2]: 4.9 µM

CN1CCN(C2c3ccccc3CC2Cc2ccc(Cl)cc2Cl)CC1 (stereo not drawn)
IC50 [1]: 8.1 µM | EC50 [2]: 12.1 µM

c1ccc(CCN2C3CCC2CC(OC2c4ccccc4CCc4ccccc42)C3)cc1 (stereo not drawn)
IC50 [1]: 11.9 µM | EC50 [2]: 4.3 µM

OC1(c2ccc(Cl)cc2)CCCN(CCCN2Cc3ccccc3CCc3ccccc32)C1 (stereo not drawn)
IC50 [1]: 0.9 µM | EC50 [2]: 3.9 µM

COc1ccc(CC2Cc3ccccc3C2N)cc1 (stereo not drawn)
IC50 [1]: > 100 µM | EC50 [2]: > 100 µM

Clc1ccc(CC2Cc3ccccc3C2NCc2ccccc2)c(Cl)c1 (stereo not drawn)
IC50 [1]: > 100 µM | EC50 [2]: > 100 µM

CN1CCN(C2=Nc3cc(Cl)ccc3Nc3ccccc32)CC1
Activity (Human betaherpesvirus 5 [3]): 47% | Activity (Human betaherpesvirus 5 [4]): 11%

CC(Cc1ccccc1)NCC=C1c2ccccc2-c2ccccc21 (stereo not drawn)
IC50 [1]: 7 µM | Activity (Human betaherpesvirus 5 [4]): 42%

OC1(c2ccc(Cl)cc2)CCN(CCCN2Cc3ccccc3CCc3ccccc32)CC1
IC50 [1]: 0.7 µM | EC50 [2]: 4.7 µM

CN1CCN(C2Cc3ccccc3Sc3ccc(Cl)cc32)CC1 (stereo not drawn) [CLOROTEPINE]
IC50 [1]: 4.9 µM | EC50 [2]: 12.1 µM

CSc1ccc2c(c1)C(N1CCN(C)CC1)Cc1ccccc1S2 (stereo not drawn) [METITEPINE]
IC50 [1]: 0.41 µM | EC50 [2]: 7.6 µM

NC1c2ccccc2CC1Cc1ccccc1 (stereo not drawn)
IC50 [1]: 80.6 µM | EC50 [2]: > 100 µM

CC(C)N1C2CCC1CC(OC1c3ccccc3C=Cc3ccccc31)C2 (stereo not drawn)
Activity (Human betaherpesvirus 5 [3]): 13% | Activity (Human betaherpesvirus 5 [4]): 3%

Clc1cccc(/C=C(\c2ccccc2)N2CCN(CCCCc3ccccc3)CC2)c1
Activity (Human betaherpesvirus 5 [3]): 47% | Activity (Human betaherpesvirus 5 [4]): 18%

CN1CCN(C2=Nc3ccccc3Sc3ccc(Cl)cc32)CC1
Activity (Human betaherpesvirus 5 [3]): 28% | Activity (Human betaherpesvirus 5 [4]): 0%

Clc1ccc(CC2Cc3ccccc3C2N2CCCCC2)c(Cl)c1 (stereo not drawn)
IC50 [1]: 13.4 µM | EC50 [2]: 2.6 µM

N=C(N)NCCN1C2CCC1CC(OC1c3ccccc3CCc3ccccc31)C2 (stereo not drawn)
Activity (Human betaherpesvirus 5 [3]): 34% | Activity (Human betaherpesvirus 5 [4]): 0%

OC1(c2ccc(Cl)cc2)CCN(CCCC(c2ccc(F)cc2)c2ccc(F)cc2)CC1
IC50 [1]: 3 µM | EC50 [2]: 5.2 µM

CC(Cc1cccc(C(F)(F)F)c1)NCCc1c2ccccc2nc2ccccc12 (stereo not drawn)
IC50 [1]: 5.5 µM | Activity (Human betaherpesvirus 5 [4]): 34%

CC(Cc1ccccc1)NCCC1c2ccccc2CCc2ccccc21 (stereo not drawn)
IC50 [1]: 3.7 µM | EC50 [2]: 5.2 µM

N/C(CCN1C2CCC1CC(OC1c3ccccc3CCc3ccccc31)C2)=N\O (stereo not drawn)
Activity (Human betaherpesvirus 5 [3]): 0% | Activity (Human betaherpesvirus 5 [4]): 0%

NC1c2ccccc2CCCC1Cc1ccc(Cl)cc1Cl (stereo not drawn)
IC50 [1]: 11.8 µM | Activity (Human betaherpesvirus 5 [4]): 26%
